Experimental findings from ChEMBL document CHEMBL2034971, “Appraisal of GABA and PABA as linker: design and synthesis of novel benzamide based histone deacetylase inhibitors” (Eur J Med Chem, 2012) are described below.

The IC50 is the concentration at which inhibition is half-maximal. Low values mean inhibition by little substance, high ones a need for much substance. By GI50 is commonly meant the concentration that inhibits growth by half. High values mean lower sensitivity of the cells, low ones greater sensitivity of the cells. The term TGI denotes the concentration giving total growth inhibition. The term inhibition in vivo denotes the percentage by which the read-out fell short of the control.

Molecules are shown by their SMILES.

Test [1] concerns the target T1, NAD-dependent protein deacetylase sirtuin-1 (Homo sapiens, UniProt Q96EB6).
T1 sequence (Q96EB6 whole entry): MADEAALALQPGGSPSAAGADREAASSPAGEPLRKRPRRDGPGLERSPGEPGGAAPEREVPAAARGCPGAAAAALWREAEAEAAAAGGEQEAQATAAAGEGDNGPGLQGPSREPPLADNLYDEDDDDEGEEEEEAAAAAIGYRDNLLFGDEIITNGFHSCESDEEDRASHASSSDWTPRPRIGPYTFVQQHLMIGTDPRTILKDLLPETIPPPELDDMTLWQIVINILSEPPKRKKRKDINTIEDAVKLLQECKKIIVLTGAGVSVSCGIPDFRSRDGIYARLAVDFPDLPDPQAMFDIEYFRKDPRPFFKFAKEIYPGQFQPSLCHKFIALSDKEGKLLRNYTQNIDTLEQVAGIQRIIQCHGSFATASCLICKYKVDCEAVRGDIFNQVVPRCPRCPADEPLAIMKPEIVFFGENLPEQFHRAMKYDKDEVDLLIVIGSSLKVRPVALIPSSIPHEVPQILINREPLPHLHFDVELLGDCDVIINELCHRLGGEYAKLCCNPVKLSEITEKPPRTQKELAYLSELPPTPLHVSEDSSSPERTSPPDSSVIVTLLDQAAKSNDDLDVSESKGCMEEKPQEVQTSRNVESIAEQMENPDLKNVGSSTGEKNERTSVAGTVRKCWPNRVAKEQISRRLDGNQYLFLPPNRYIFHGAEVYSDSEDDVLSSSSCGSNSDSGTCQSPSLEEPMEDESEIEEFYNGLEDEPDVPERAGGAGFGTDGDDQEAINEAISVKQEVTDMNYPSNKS
In words: Inhibition of SIRT1.

The next test relates to HCT-116. In words: Growth inhibition of human HCT116 cells after 2 days by MTT assay. The format is functional. The settings on record: HCT-116, 48 h; for CC50: read-out: LC50 (the source's name).
The test system of another test is U-251. The experiment in a line: Growth inhibition of human U251 cells after 2 days by MTT assay. It counts as functional. The settings on record: U-251, 48 h. For orientation: Formazan colour is commonly taken as a measure of viable cells.
Test [2] can be described thus: Antitumor activity against mouse EAC cells allografted in Swiss albino mouse assessed as decrease in tumor cell at 1 mg/kg, ip administered from day 1 to day 7 every 24 hrs. The format is functional. The settings on record: Ehrlich, route intraperitoneal. In short, it runs like this:
(§1)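 EAC cells kept by intraperitoneal passage in Swiss albino mice (18-20 g, 10 weeks) every 10 days; 9-day-old cells in isotonic saline adjusted to 10×10^6 cells/mL, 0.1 mL per 10 g injected ip on day 0. Seven daily ip doses in PBS pH 7.2 (0.1 mL/10 g), days 1-7; vehicle control. Day 8 sacrifice after 6 h fast.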

Test [3] is described as follows: Antitumor activity against mouse EAC cells allografted in Swiss albino mouse assessed as decrease in tumor weight at 1 mg/kg, ip administered from day 1 to day 7 every 24 hrs. The format is functional. The settings on record: Ehrlich, route intraperitoneal. In short, it runs like this: as §1
The next test has as its target Histone deacetylase 1 (Homo sapiens, UniProt Q13547). In words: Inhibition of HDAC1 using Fluor de Lys as substrate by fluorescence analysis.
Test [4] can be described thus: Antitumor activity against mouse EAC cells allografted in Swiss albino mouse assessed as decrease in tumor weight at 0.2 mmol/kg, ip administered from day 1 to day 7 every 24 hrs. The settings on record: Ehrlich. It counts as functional. In short, it runs like this: as §1
A short description of test [5]: Antitumor activity against mouse EAC cells allografted in Swiss albino mouse assessed as decrease in tumor cell at 0.2 mmol/kg, ip administered from day 1 to day 7 every 24 hrs. It counts as functional. The settings on record: Ehrlich. The method in brief: as §1

Histone deacetylase 1, sequence (Q13547 whole entry): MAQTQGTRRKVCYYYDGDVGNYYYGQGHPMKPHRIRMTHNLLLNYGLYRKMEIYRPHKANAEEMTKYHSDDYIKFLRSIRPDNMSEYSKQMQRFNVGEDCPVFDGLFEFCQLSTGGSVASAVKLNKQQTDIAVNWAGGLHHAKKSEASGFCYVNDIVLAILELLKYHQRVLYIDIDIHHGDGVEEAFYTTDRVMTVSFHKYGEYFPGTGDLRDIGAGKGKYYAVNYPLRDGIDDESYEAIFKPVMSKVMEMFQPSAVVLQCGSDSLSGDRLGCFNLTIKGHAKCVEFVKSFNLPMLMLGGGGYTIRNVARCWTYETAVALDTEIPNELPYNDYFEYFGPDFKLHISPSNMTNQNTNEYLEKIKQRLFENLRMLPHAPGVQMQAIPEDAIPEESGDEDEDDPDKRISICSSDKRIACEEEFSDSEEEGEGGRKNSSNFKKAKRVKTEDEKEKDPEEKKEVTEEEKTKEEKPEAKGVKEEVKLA

Regarding `Nc1ccccc1NC(=O)c1ccc(CNC(=O)OCc2cccnc2)cc1` [ENTINOSTAT], the IC50 in test [1] is > 100 µM. In addition, in the test on HCT-116, the 50% growth inhibitory concentration (GI50) was 0.6 µM, the TGI is > 100 µM and the CC50 is > 100 µM. In the test with U-251, this molecule returned a GI50 of 6.5 µM and a concentration for total growth inhibition (TGI) of 40 µM.
For `CO[C@@]12[C@H](COC(N)=O)C3=C(C(=O)C(C)=C(N)C3=O)N1C[C@@H]1N[C@@H]12` [MITOMYCIN], the inhibition in vivo at 1 mg/kg in test [2] and in test [3] was 100% each time.
Regarding `Nc1ccccc1NC(=O)c1ccc(NCC(=O)Nc2cccc(Cl)c2)cc1`, the IC50 at Histone deacetylase 1 came to 2500 nM. In the test on HCT-116, the GI50 came out at 11.5 µM, the TGI was > 100 µM and the CC50 was > 100 µM. For the same molecule, in the test on U-251, it took 15.4 µM to inhibit growth by half (GI50), the LC50 (concentration killing 50% of cells) was > 100 µM and the TGI came to 88 µM. In test [4], the inhibition in vivo at 200 µmol/kg turned out to be 68.4%. The inhibition in vivo at 200 µmol/kg in test [5] came to 51.7%.
